From ChEMBL document CHEMBL4368918, “Structure-Based Design of Inhibitors Selective for Human Proteasome β2c or β2i Subunits” (J Med Chem, 2019) come the findings set out here.

Experiment [1] concerns the target T1, Proteasome Macropain subunit MB1 (Homo sapiens, UniProt P28074).
T1 sequence (P28074 whole entry): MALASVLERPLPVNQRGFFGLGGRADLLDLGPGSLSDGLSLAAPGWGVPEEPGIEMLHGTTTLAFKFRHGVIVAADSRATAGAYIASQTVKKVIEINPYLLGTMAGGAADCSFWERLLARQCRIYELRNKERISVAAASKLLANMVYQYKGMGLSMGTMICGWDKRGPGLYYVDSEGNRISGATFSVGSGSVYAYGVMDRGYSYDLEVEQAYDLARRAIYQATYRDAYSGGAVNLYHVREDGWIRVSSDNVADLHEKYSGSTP
Briefly: Inhibition of 20S constitutive proteasome beta 5 chymotrypsin-like activity in human Raji cell lysates after 1 hr by competitive ABPP assay. Type of experiment: subcellular, Lysate.

Experiment [2] concerns the target T2, Proteasome subunit beta type-8 (Homo sapiens, UniProt P28062).
T2 sequence (P28062 whole entry): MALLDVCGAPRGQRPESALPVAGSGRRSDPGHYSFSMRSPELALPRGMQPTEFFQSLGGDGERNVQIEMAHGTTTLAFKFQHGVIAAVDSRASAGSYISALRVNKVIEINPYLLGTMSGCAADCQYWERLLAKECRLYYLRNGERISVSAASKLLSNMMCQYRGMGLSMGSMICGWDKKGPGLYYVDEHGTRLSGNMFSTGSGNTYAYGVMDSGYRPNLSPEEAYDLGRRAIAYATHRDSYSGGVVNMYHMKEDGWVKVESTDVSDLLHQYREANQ
Put plainly: Inhibition of 20S immunoproteasome beta 5 in human Raji cell lysates after 1 hr by competitive ABPP assay. In kind it is subcellular, Lysate.

The target in experiment [3] is T3, Proteasome subunit beta type-6 (Homo sapiens, UniProt P28072).
T3 sequence (P28072 whole entry): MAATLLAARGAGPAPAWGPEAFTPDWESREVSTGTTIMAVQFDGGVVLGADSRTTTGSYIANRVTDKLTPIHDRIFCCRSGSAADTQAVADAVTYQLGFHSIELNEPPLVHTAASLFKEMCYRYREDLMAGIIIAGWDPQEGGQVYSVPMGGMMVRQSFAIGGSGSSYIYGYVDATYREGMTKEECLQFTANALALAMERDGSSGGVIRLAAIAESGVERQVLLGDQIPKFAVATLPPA
Briefly: Inhibition of 20S constitutive proteasome beta 1 caspase-like activity in human Raji cell lysates after 1 hr by competitive ABPP assay. In kind it is subcellular, Lysate. The gist of the method: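 Raji cells were sonicated in 3 volumes of Tris pH 7.5 lysis buffer containing DTT, MgCl₂, sucrose, 2 mM ATP and 0.05% digitonin. Lysate (5 μg protein, in buffer with 2 mM ATP and glycerol) was preincubated with inhibitor for 1 h at 37 °C, then with a cocktail of three fluorescent ABPs for 1 h. In-gel fluorescence densitometry was normalized to mock. IC50 came from the mean of three experiments.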

The target of experiment [4] is T4, Proteasome subunit beta type-9 (Homo sapiens, UniProt P28065).
T4 sequence (P28065 whole entry): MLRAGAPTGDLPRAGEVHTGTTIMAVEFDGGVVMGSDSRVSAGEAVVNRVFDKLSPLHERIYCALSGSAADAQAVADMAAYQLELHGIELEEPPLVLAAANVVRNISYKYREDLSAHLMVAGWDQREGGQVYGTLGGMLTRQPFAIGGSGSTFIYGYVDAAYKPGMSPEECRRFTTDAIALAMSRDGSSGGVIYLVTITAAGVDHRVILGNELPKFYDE
Briefly: Inhibition of 20S immunoproteasome beta 1 in human Raji cell lysates after 1 hr by competitive ABPP assay. Type of experiment: subcellular, Lysate. In a few lines: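 Raji cells were sonicated in 3 volumes of Tris pH 7.5 lysis buffer containing DTT, MgCl₂, sucrose, 2 mM ATP and 0.05% digitonin. Lysate (5 μg protein, in buffer with 2 mM ATP and glycerol) was preincubated with inhibitor for 1 h at 37 °C, then with a cocktail of three fluorescent ABPs for 1 h. […] In-gel fluorescence densitometry was normalized to mock. IC50 came from the mean of three experiments.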

The target in experiment [5] is T1, Proteasome Macropain subunit MB1. Briefly: Inhibition of 20S constitutive proteasome beta 5 chymotrypsin-like activity in human RPMI8226 cell lysates after 1 hr by coomassie brilliant blue staining-based fluorescence assay. Type of experiment: subcellular, Lysate. The gist of the method:
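Cells at (5–8)×10⁵ cells/mL were exposed to inhibitor for 1 h at 37 °C, washed in PBS and lysed on ice for 1 h in digitonin/ATP buffer. Residual activity was read by cocktail-ABP labeling, SDS-PAGE and fluorescence densitometry relative to mock, with Coomassie staining correcting for loading. IC50 came from three independent experiments.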

The target in experiment [6] is T5, Proteasome subunit beta type-10 (Homo sapiens, UniProt P40306).
T5 sequence (P40306 whole entry): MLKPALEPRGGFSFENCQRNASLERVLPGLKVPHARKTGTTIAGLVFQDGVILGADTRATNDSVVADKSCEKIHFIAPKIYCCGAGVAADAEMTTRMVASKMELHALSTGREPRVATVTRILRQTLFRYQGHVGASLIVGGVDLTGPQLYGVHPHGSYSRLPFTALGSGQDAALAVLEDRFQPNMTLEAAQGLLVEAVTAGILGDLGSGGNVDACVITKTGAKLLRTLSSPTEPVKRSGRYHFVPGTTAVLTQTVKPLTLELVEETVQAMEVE
Briefly: Inhibition of 20S immunoproteasome beta 2 in human Raji cell lysates after 1 hr by competitive ABPP assay. Type of experiment: subcellular, Lysate.

Experiment [7] addresses T5, Proteasome subunit beta type-10. Briefly: Inhibition of 20S immunoproteasome beta 2 (unknown origin) by cell based ABPP assay. The gist of the method: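 Living RPMI-8226 cells, (5–8) ×10^5 cells/mL, exposed to inhibitor 1 h at 37 °C, washed, lysed in digitonin buffer 1 h on ice; residual activity labelled with cocktail ABPs, SDS-PAGE in-gel fluorescence, bands divided by mock, Coomassie staining to correct loading. IC50 from mean of three independent experiments.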

Experiment [8] deals with T4, Proteasome subunit beta type-9. Put plainly: Inhibition of 20S immunoproteasome beta 1 in human RPMI8226 cell lysates after 1 hr by coomassie brilliant blue staining-based fluorescence assay. Type of experiment: subcellular, Lysate. The gist of the method:
(§1)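 Living RPMI-8226 cells were grown in RPMI-1640 with 10% FCS. Cells at (5–8)×10⁵ cells/mL were exposed to inhibitor for 1 h at 37 °C, washed in PBS and lysed on ice for 1 h in digitonin/ATP buffer. Residual activity was read by cocktail-ABP labeling, SDS-PAGE and fluorescence densitometry relative to mock, with Coomassie staining correcting for loading. IC50 came from three independent experiments.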

The target of experiment [9] is T2, Proteasome subunit beta type-8. Put plainly: Inhibition of 20S immunoproteasome beta 5 in human RPMI8226 cell lysates after 1 hr by coomassie brilliant blue staining-based fluorescence assay. Type of experiment: subcellular, Lysate. In a few lines:
as §1

The target of experiment [10] is T5, Proteasome subunit beta type-10. Briefly: Inhibition of 20S immunoproteasome beta 2 in human RPMI8226 cell lysates after 1 hr by coomassie brilliant blue staining-based fluorescence assay. In kind it is subcellular, Lysate.
Experiment [11] is filed under the species Homo sapiens. Put plainly: Selectivity ratio of IC50 for 20S immunoproteasome beta 2 (unknown origin) to IC50 for 20S constitutive proteasome beta 2 trypsin-like activity (unknown origin).
Experiment [12] addresses T6, Proteasome subunit beta type-7 (Homo sapiens, UniProt Q99436).
T6 sequence (Q99436 whole entry): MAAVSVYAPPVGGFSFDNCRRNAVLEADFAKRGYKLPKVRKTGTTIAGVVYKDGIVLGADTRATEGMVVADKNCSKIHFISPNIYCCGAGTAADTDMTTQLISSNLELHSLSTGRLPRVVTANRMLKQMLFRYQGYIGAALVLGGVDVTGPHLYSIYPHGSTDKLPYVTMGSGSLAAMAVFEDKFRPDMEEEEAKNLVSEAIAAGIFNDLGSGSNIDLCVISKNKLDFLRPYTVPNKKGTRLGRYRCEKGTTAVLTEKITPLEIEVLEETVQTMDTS
Put plainly: Inhibition of 20S constitutive proteasome beta 2 trypsin-like activity in human RPMI8226 cell lysates after 1 hr by coomassie brilliant blue staining-based fluorescence assay. In kind it is subcellular, Lysate.

The species entered for experiment [13] is Homo sapiens. Put plainly: Selectivity ratio of IC50 for 20S immunoproteasome beta 5 in human Raji cell lysates to IC50 for 20S constitutive proteasome beta 2 trypsin-like activity in human Raji cells. Type of experiment: cell-based.
The species named for experiment [14] is Homo sapiens. Briefly: Selectivity ratio of IC50 for 20S immunoproteasome beta 2 in human Raji cell lysates to IC50 for 20S constitutive proteasome beta 2 trypsin-like activity in human Raji cells. In kind it is cell-based.
For experiment [15], the species on record is Homo sapiens. Briefly: Selectivity ratio of IC50 for 20S constitutive proteasome beta 1 caspase-like activity in human Raji cell lysates to IC50 for 20S constitutive proteasome beta 2 trypsin-like activity in human Raji cells. In kind it is cell-based.
For experiment [16], the species on record is Homo sapiens. Briefly: Selectivity ratio of IC50 for 20S immunoproteasome beta 1 in human Raji cell lysates to IC50 for 20S constitutive proteasome beta 2 trypsin-like activity in human Raji cells. In kind it is cell-based.
Experiment [17] is filed under the species Homo sapiens. Put plainly: Selectivity ratio of IC50 for 20S constitutive proteasome beta 5 chymotrypsin-like activity in human Raji cell lysates to IC50 for 20S constitutive proteasome beta 2 trypsin-like activity in human Raji cells. In kind it is cell-based.

A value given as a limit tells only on which side of the number the result lay.

For orientation: IC50 means the concentration at which inhibition is half-maximal. As for `COc1ccc(C[C@H](NC(=O)[C@H](C)NC(=O)CN2CCOCC2)C(=O)N[C@@H](C[C@H]2CCC[C@@H]3CCCC[C@@H]32)C(=O)[C@@]2(C)CO2)cc1`, the half-inhibitory concentration (IC50) in experiment [1], in experiment [2], in [3] and in experiment [4] was > 100 µM each time.
As for `CC(C)C[C@H](NC(=O)[C@H](Cc1ccccc1)N=[N+]=[N-])C(=O)N[C@H](C(=O)N[C@H](/C=C/S(C)(=O)=O)Cc1ccc(CN)cc1)[C@@H](C)O`, the half-inhibitory concentration (IC50) in experiment [5] was > 10 µM; in [6] it was 0.11 µM; in experiment [1], 0.75 µM; in experiment [7] it was 0.33 µM; in [8] it was > 10 µM; in experiment [9], > 10 µM. The IC50 is 2.1 µM in [2], > 100 µM in [3], > 10 µM in [10] and > 100 µM in experiment [4].
With `CC(C)C[C@H](NC(=O)[C@H](Cc1ccccc1)N=[N+]=[N-])C(=O)N[C@@H](CO)C(=O)N[C@H](/C=C/S(C)(=O)=O)Cc1ccc(CN)cc1`, the 50% inhibitory concentration (IC50) in experiment [5] was > 10 µM; in experiment [6], 0.23 µM; in [1] it was 1.4 µM; in experiment [7], 0.525 µM; in experiment [8], > 10 µM; in experiment [9], > 10 µM. In addition, the concentration for half-maximal inhibition (IC50) in [2] was 2.2 µM; in [3] it was > 100 µM; in experiment [10] it was > 10 µM; in experiment [4], > 100 µM.
Turning to `CC(C)C[C@H](NC(=O)[C@H](Cc1ccccc1)N=[N+]=[N-])C(=O)NCC(=O)N[C@H](/C=C/S(C)(=O)=O)Cc1ccc(CN)cc1`, the Ratio IC50 is 224 in the experiment filed under Homo sapiens [11]; 187 in the experiment listed under Homo sapiens [13]; 54 in the experiment filed under Homo sapiens [14]; > 2200 in the experiment listed under Homo sapiens [15]; > 2200 in the experiment filed under Homo sapiens [16]; 276 in the experiment filed under Homo sapiens [17]. For the same molecule, the IC50 in experiment [12] is > 10 µM; in [5], > 10 µM; in [6], 2.5 µM; in [1], 8.6 µM; in [7] it was 5.9 µM; in experiment [8], > 10 µM. Also, the IC50 in experiment [9] is > 10 µM; in [2], 12.7 µM; in experiment [3], > 100 µM; in experiment [10] it was > 10 µM; in experiment [4], > 100 µM.
Take `COC1CCC(C[C@H](NC(=O)c2cnc(C)s2)C(=O)N[C@@H](CC(C)C)C(=O)N[C@H](/C=C/S(C)(=O)=O)Cc2ccc(CN)cc2)CC1` (some centres undefined): the Ratio IC50 in the experiment listed under Homo sapiens [11] was > 4; in the experiment listed under Homo sapiens [13], > 220; in the experiment filed under Homo sapiens [14], 7; in the experiment listed under Homo sapiens [15], > 220; in the experiment filed under Homo sapiens [16], > 220; in the experiment filed under Homo sapiens [17] it was > 220. For the same molecule, the half-maximal inhibitory concentration (IC50) in experiment [12] is > 10 µM; in experiment [5], > 10 µM; in experiment [6], 3.1 µM; in [1] it was > 100 µM; in experiment [7], > 1 µM; in experiment [8] it was > 10 µM. Also, the 50% inhibitory concentration (IC50) was > 10 µM in experiment [9]; > 100 µM in experiment [2]; > 100 µM in [3]; > 10 µM in experiment [10]; > 100 µM in experiment [4].
In the case of `COc1ccc(C[C@H](NC(=O)[C@H](C)NC(=O)CN2CCOCC2)C(=O)N[C@@H](C[C@H]2CCCC3CCCCC32)C(=O)[C@@]2(C)CO2)cc1` (some centres undefined), the IC50 in experiment [1], in [2], in [3] and in experiment [4] was > 100 µM in each case.
As to `COc1ccc(C[C@H](NC(=O)[C@H](C)NC(=O)CN2CCOCC2)C(=O)N[C@@H](C[C@@H]2CCCc3ccccc32)C(=O)[C@@]2(C)CO2)cc1`, the half-maximal inhibitory concentration (IC50) in experiment [1], in experiment [2], in experiment [3] and in [4] was > 100 µM each time.
`COc1ccc(C[C@H](NC(=O)[C@H](C)NC(=O)CN2CCOCC2)C(=O)N[C@@H](C[C@@H]2CCCC3CCCCC32)C(=O)[C@@]2(C)CO2)cc1` (some centres undefined): the IC50 in experiment [1], in experiment [2], in experiment [3] and in experiment [4] was > 100 µM each time.
Regarding `COc1ccc(C[C@H](NC(=O)[C@H](C)NC(=O)CN2CCOCC2)C(=O)N[C@@H](CC2CCCC3CCCCC32)C(=O)[C@@]2(C)CO2)cc1` (some centres undefined), the half-maximal inhibitory concentration (IC50) in experiment [1], in [2], in experiment [3] and in experiment [4] was > 100 µM throughout.
